Bioassay records as filed in PubChem BioAssay.
Only some compounds are listed: those with a hit (about 2.3% of all), similar ones and a draw of the others.
TWEAK Fn14 block = inhibitors of TWEAK-Fn14 signaling, primary screen, luciferase reporter cells, uHTS | TWEAK-stimulated Fn14 reporter cells, luciferase luminescence, 8 h | inhibition, % at 10 µM | 360,000 compounds, 2% hits | AID 1159606, 2016; in the data active = inhibition above about 50%
XiGFP reactiv = activators of inactive X chromosome reactivation, primary screen, imaging, XiGFP fibroblasts, GFP high-content imaging, set 2 | XiGFP mouse fibroblasts, % GFP-positive cells imaging, 3 d; cells co-treated with 5-aza-dC sensitizer; scaled so ellipticine positive control = 100% | activation, % at 7.58 µM | 360,000 compounds, 0.055% hits | AID 743238, 2013;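 active = mean normalized replicate activation at least 10% and every replicate at or above 10%; inconclusive = only one of the two criteria met; inactive = mean below 10% and not all replicates reach 10%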
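System: 68-5-11 XiGFP fibroblast line; Timing: 3 days compound exposure; Compound dosing: one concentration, pinned; Benchmarks: positive control ellipticine, 6 µM final; Buffer or medium: DMEM containing 5-aza-dC.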
TROY NFkB inh = inhibitors of TROY-driven NF-kB signaling, primary screen, Q293 LMP1-TROYcd cells, NF-kB luciferase, uHTS. Q293 LMP1-TROYcd NF-kB luciferase reporter, 4 h. inhibition, % at 10 µM. 360,000 compounds, 0.98% hits. AID 1347056, 2019;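 active = compounds whose plate-normalised and pattern-corrected inhibition of the luciferase reporter signal at the single screening dose is 50% or more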
FN deposit inh = inhibitors of fibronectin matrix deposition, primary screen, AH1F cells, Alexa488-fibronectin fluorescence, plate reader; AH1F fibroblasts, overnight; 350,000 compounds, 0.086% hits; AID 743247, 2014; inhibition, % at 12.6 µM;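 active = mean inhibition across replicates of 30% or more, regardless of how many single replicates reach that level; inconclusive = mean under 30% yet at least half of replicates reach 30%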
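Test system: AH1F fibroblast monolayer depositing Alexa488-labelled fibronectin into matrix. Input: 10000 cells per well. Technique: fluorescence, ex 485 nm, em 525 nm. Buffer or medium: DMEM plus 2% serum, read in PBS. Timing: 1 h cell adhesion before compound, then overnight fibronectin incubation. Compound: single dose, pinned. Read-out basis: inhibition from reduced deposited-fibronectin fluorescence.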
EWS-Fli block = EWS/Fli-driven NR0B1 reporter inhibitors, primary screen, A673 cells, NR0B1 luciferase, luminescence, MLPCN library. viability-normalised. inhibition, % at 12.6 µM. 350,000 compounds, 0.67% hits;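 active = mean inhibition of at least 50% after viability correction, with every replicate also passing that limit; inconclusive = mean reaches 50% but only one of two replicates passes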;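 also: firefly luciferase signal divided by Alamar Blue viability fluorescence both relative to DMSO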
LGR2 antag = inhibitors of bursicon-induced LGR2 CRE-luciferase signal, primary screen, cell-based, HEK293, CRE-luciferase reporter, bursicon stimulation; bursicon-stimulated, 4 h; inhibition, % at 9.99 µM; 380,000 compounds, 0.35% hits;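 active = drop in luminescence signal, shown as inhibition above about 50% in the replicate tests, limit read from the data, passing the limit was not always enough; inconclusive = probably only some replicates passing the limit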;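 also: agonist challenge used bursicon conditioned medium at about half maximal strength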
Hits are given with their value; n = inactive; u = inconclusive; x = no result shown.

SMILES | TWEAK Fn14 block | XiGFP reactiv | TROY NFkB inh | FN deposit inh | EWS-Fli block | LGR2 antag
O=C(Cc1ccccn1)c1ccc(Cl)cc1 | n | n | n | n | n | n
Cc1ccccc1Nc1nc(N)nc(CCl)n1 | n | n | n | n | 61.3 | x
C[C@H](CO)N1C[C@H](C)[C@H](CN(C)S(=O)(=O)c2ccsc2)OCc2ccccc2-c2ccccc2C1=O | x | n | x | n | n | n
CNc1cncc(-c2cc(C)c(O)c(C)c2)n1 | n | n | n | n | 52 | n
O=C(CCl)N(c1ccc(Cl)cc1)c1c[nH]c2ccccc12 | 66.6 | x | n | n | x | n
OC[C@H]1[C@@H](c2ccccc2)[C@@H](CNCC2CCC2)N1CC1CC1 | x | n | x | n | n | n
C[C@@H]1CN([C@@H](C)CO)C(=O)c2cc(-c3ccncc3)cnc2O[C@H]1CN(C)Cc1ccc(Oc2ccccc2)cc1 | x | n | x | n | n | x
COc1ccc(NC(=O)Nc2ccc3c(c2)CC(=O)N([C@@H](C)CO)C[C@@H](C)[C@@H](CN(C)Cc2ccncc2)O3)cc1 | x | n | x | x | n | n
O=C(/C=C/c1cccnc1)c1ccc([N+](=O)[O-])cc1 | n | n | n | n | x | n
CCC1Oc2ccc(C)cc2N(CC(=O)N(Cc2cccnc2)Cc2cccc(F)c2)C1=O (stereo unspecified) | n | x | n | n | x | x
CC(=O)c1ccc(C(=O)Nc2sc3c(c2C(N)=O)CCN(Cc2ccccc2)C3)cc1 | n | 39 | n | n | n | n
CCCCCc1ccc(OCCCC[n+]2ccc(C)cc2)c(CCCCC)c1 | 68 | n | 50 | n | n | 54
COc1ccccc1N1CCN(C(=S)Nc2ccc3nc(N4CCOCC4)cc(C)c3c2)CC1 | 52 | n | n | n | x | n
CC(C)(C)N1C(=O)c2ccc(C(=O)Nc3cc(C(=O)O)cc(C(=O)O)c3)cc2C1=O | 99.4 | n | n | n | n | n
O=S(=O)(NC(=NC1CCCCC1)c1ccccc1F)c1ccccc1 | 63 | n | n | n | n | n
O=C(NC1CCCCC1)C(c1cccnc1)N(C(=O)CCl)c1ccccc1Cl (stereo unspecified) | 62 | n | n | n | n | n
CCC(=O)N(CC)C1=C(O)c2ccccc2C(=O)C1=O | n | x | n | x | n | n
CCNC(=O)[C@H]1[C@H](CO)[C@H]2Cn3c(ccc(-c4cccnc4)c3=O)[C@H]2N1Cc1ccccc1 | x | n | x | x | n | n
C[C@@H]1CCCCO[C@H](CN(C)CC2CCCCC2)[C@@H](C)CN([C@H](C)CO)C(=O)c2cc(NS(=O)(=O)c3ccc(F)cc3)ccc2O1 | x | n | x | x | n | n
CN1CCN(C(=O)C[C@@H]2C[C@@H]3c4cc(NC(=O)Nc5ccccc5)ccc4O[C@@H]3[C@H](CO)O2)CC1 | x | n | x | n | n | n
COc1ccc(CC(=O)NCc2ccccc2)cc1OC | n | n | n | n | n | n
CCc1oc2ccccc2c1C(=O)c1cc(Br)c(O)c(Br)c1 | n | n | 52 | n | n | n
O=C(Nc1nc2ccccc2c(=O)s1)c1ccco1 | 54 | n | n | n | n | n
O=C(Nc1nccs1)c1ccc(Br)c(S(=O)(=O)N2CCCC2)c1 | 97 | n | n | x | x | n
C/C(=C\c1cccc(Cl)c1Cl)C(=O)c1c(C)cc(C)[nH]c1=O | 72 | n | n | n | n | n
SMILES | TWEAK Fn14 block | XiGFP reactiv | TROY NFkB inh | FN deposit inh | EWS-Fli block | LGR2 antag
C[C@H]1CN([C@@H](C)CO)S(=O)(=O)c2ccc(/C=C/c3ccccc3)cc2O[C@@H]1CN(C)C(=O)CN1CCOCC1 | x | x | x | x | n | x
O=C(C[C@H]1C[C@H]2c3cc(NC(=O)CC4CC4)ccc3O[C@H]2[C@@H](CO)O1)NCc1ccccc1F | x | n | x | n | n | n
Cc1cc(C)c(C(=O)/C=C/c2cccc3ccccc23)c(=O)[nH]1 | 95 | n | 54 | n | n | 67
CCc1ccccc1N(C(=O)CNC(=O)c1ccco1)C(C(=O)NC1CCCC1)c1cccnc1 (stereo unspecified) | n | n | n | n | n | n
O=C1c2ccccc2C(=O)N1CCCCCCc1ccccc1 | n | n | n | n | n | n
CCCCc1ccc(NC(=O)CSc2nc(=O)n(CCN(CC)CC)c3c2CCCC3)cc1 | n | n | 54.2 | n | n | n
N#CCCn1cc(/C=N/NC(N)=S)c(-c2ccc(-c3ccccc3)cc2)n1 | 50.7 | n | n | n | n | u
Cc1nn(-c2ccccc2)c(Cl)c1/C=C1\SC(=S)N(CCCCCC(=O)O)C1=O | n | n | n | n | n | n
C[C@H](CO)N1C[C@H](C)[C@H](CN(C)C(=O)Nc2ccc3c(c2)OCO3)Oc2ccc(NC(=O)c3ccncc3)cc2CC1=O | x | n | x | x | n | n
CNc1ccc2ncc(-c3cccc(C(=O)N(C)C)c3)n2n1 | 87 | n | 53 | n | n | n
Cc1ccc(NC(=O)c2cnn(-c3ccccc3)c2C)cc1C | 85 | n | 63 | n | 56 | 85
Cc1nnnn1/C(=C\c1ccccc1)C(=O)OCC(=O)Nc1cccc(S(=O)(=O)N(C)C)c1 | 72.2 | n | n | n | n | n
CC1CC(C)(C)Nc2ccc(N=O)cc21 (stereo unspecified) | 80.4 | n | n | n | n | n
O=C1CC(c2ccccc2)CC(O)=C1C=NCc1ccc(Cl)c(Cl)c1 (stereo unspecified) | 76 | x | x | x | x | x
COc1ccc(S(=O)(=O)N(C)C[C@H]2Oc3c(NC(=O)Nc4ccc5c(c4)OCO5)cccc3C(=O)N([C@@H](C)CO)C[C@H]2C)cc1 | x | n | x | x | n | n
CC(=O)N=c1sc2cc(C)ccc2n1C | 51.9 | x | n | x | x | n
CCCOC(=O)c1cccc(Nc2nc(-c3cccnc3)nc3ccccc23)c1 | 57 | n | n | n | n | n
O=C1CC(=O)OC(c2ccc([N+](=O)[O-])cc2)O1 | 102.0 | x | n | x | x | x
O=C(Nc1ccc(-c2cn3ccsc3n2)cc1)c1ccc(F)c(S(=O)(=O)N2CCOCC2)c1 | 59 | x | n | n | x | x
C[C@H](CO)N1C[C@H](C)[C@@H](CN(C)Cc2ccc(C(=O)O)cc2)Oc2ccc(NC(=O)C3CCCCC3)cc2CC1=O | x | n | x | x | n | n
Cn1c(=NC(=O)CCl)sc2ccccc21 | n | x | n | x | 73.5 | n
CC(=O)Nc1nc2cc3c(cc2s1)OCO3 | n | n | n | n | n | n
C[C@@H]1CC[C@]2(C(=O)O)CC[C@]3(C)C(=CCC4[C@@]5(C)CC[C@H](O)[C@@](C)(C(=O)O)C5CC[C@]43C)C2[C@]1(C)O (stereo partly specified) | n | n | n | n | n | n
